Consider 5 molecules from ChEMBL document CHEMBL3351903, “A potent HDAC inhibitor, 1-alaninechlamydocin, from a Tolypocladium sp. induces G2/M cell cycle arrest and apoptosis in MIA PaCa-2 cells” (J Nat Prod, 2014).

Data set [1] in a line: (§1) Antiproliferative activity against human MIAPaCa2 cells after 48 hrs by MTT assay. As to conditions: MIA PaCa-2, 48 h. The class given is functional. The procedure, abridged: (§2)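 Cells held in RPMI with 5% FetalClone III and penicillin/streptomycin (50 U/mL, 50 μg/mL); hTERT-HPNE also given 10 ng/mL recombinant human EGF; used within 3 months of thaw. 48 h compound exposure, DMSO ≤1% final, then MTT.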
On the technique in general: Tetrazolium dyes change colour on reduction, which living cells bring about.

Data set [2] can be described thus: Antiproliferative activity against human PANC1 cells after 48 hrs by MTT assay. Format: functional. The note with it: PANC-1, 48 h; for CC50: read-out: LC50 (the source's name). The procedure, abridged: as §2
A short description of data set [3]: Antiproliferative activity against hTERT expressing immortalized human HPNE cells after 48 hrs by MTT assay. The class given is functional. As to conditions: for CC50: read-out: LC50 (the source's name). The procedure, abridged: as §2
Data set [4] is described as follows: Half life in rat whole blood. The class given is ADME, tissue-based.
The nature of data set [5]: Half life in freshly prepared rat serum. The class given is ADME, cell-free.
Data set [6] relates to MIA PaCa-2. The description is as §1. The class given is functional. The essentials: as §2
Data set [7] relates to MIA PaCa-2. The data set can be described thus: Induction of PARP cleavage in human MIAPaCa2 cells at 20 nM after 20 hrs by SDS-PAGE and immunoblotting. The class given is functional, cell-based. The essentials: (§3)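 MIA PaCa-2 cells treated 20 h with vehicle, 8 or 20 nM. Total cell lysates run on SDS-PAGE and immunoblotted with a PARP antibody recognizing full-length and cleaved forms. Detection by HRP-conjugated secondary antibody.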

Data set [8] has as its target Histone deacetylase (Homo sapiens) (UniProt Q13547+O15379+Q9UBN7+Q92769+Q9UQL6+Q8WUI4+Q9BY41+Q96DB2+P56524+Q9UKV0+Q969S8). The data set can be described thus: Inhibition of HDAC in human HeLa cell lysates after 30 mins by fluorescence based assay. Format: protein assay. The essentials: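 Fluorometric kit assay using HeLa cell lysate with 100 μM acetylated substrate in assay buffer. Compound added at 20-fold stock, 30 min at 30 °C. Developer then releases the fluorophore from deacetylated substrate; read at ex 355/em 460 nm. Triplicate wells normalized to signal without inhibitor; IC50 by nonlinear regression.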

Data set [9] deals with MIA PaCa-2. The experiment in a line: Induction of cell cycle arrest in human MIAPaCa2 cells assessed as accumulation at G1 phase at 20 nM after 20 hrs by propidium iodide staining based flow cytometry (reference value: 50.2%). Format: functional. The essentials: (§4)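 MIA PaCa-2 cells exposed 20 h to 8 or 20 nM, with vehicle-treated cells as comparison. Cells stained with propidium iodide and analysed by flow cytometry. Cell cycle phase distributions calculated by modelling software.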
Background: A flow cytometer gives signals particle by particle.

Data set [10] deals with MIA PaCa-2. The data set can be described thus: Induction of cell cycle arrest in human MIAPaCa2 cells assessed as accumulation at S phase at 8 nM after 20 hrs by propidium iodide staining based flow cytometry (reference value: 30.6%). The class given is functional. The essentials:
as §4

Data set [11] has as its system MIA PaCa-2. The experiment in a line: Induction of PARP cleavage in human MIAPaCa2 cells at 8 nM after 20 hrs by SDS-PAGE and immunoblotting. The class given is functional, cell-based. The essentials:
as §3

Data set [12] deals with MIA PaCa-2. The data set can be described thus: Antiproliferative activity against human MIAPaCa2 cells exposed to 25 nM compound incubated in human serum for 5 to 30 mins measured after 48 hrs by MTT assay. The class given is functional, cell-based. The essentials: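 Compound DMSO stock mixed 1:10 with human type AB serum and held at room temperature for 5, 10, 15 or 30 min. Aliquots then added to 5000 MIA PaCa-2 cells per well, 25 nM final. Cells grown 48 h, then viability read by MTT.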

Molecules are shown by their SMILES. Calls of active or inactive are those of the source. Where a SMILES comes first, the peptide text is derived from it. [ ]: non-standard residue; d: D form. ξ: configuration not given here. Aoe(9ξ) = N[C@@H](CCCCCC(=O)C1CO1)C(=O)O; dPip = O=C(O)[C@H]1CCCCN1

Broadly, the TGI is the concentration at which net growth stops. A low value points to more potent growth arrest. As for `O=C(CCCCCCC(=O)Nc1ccccc1)NO` [VORINOSTAT], the CC50 is 4.85 µM in [1] (read-out: LC50 (the source's name)), more than 10 µM in data set [2] and more than 10 µM in [3]. The molecule also had a TGI in data set [3] of more than 10 µM.
For orientation: half-life means the time needed for the level to fall by half in the phase considered. The low end stands for fast loss, the high end for slow loss. For the molecule `CC1(C)NC(=O)[C@H](CCCCCC(=O)[C@H]2CO2)NC(=O)[C@H]2CCCN2C(=O)[C@H](Cc2ccccc2)NC1=O` [CHLAMYDOCIN], the half-life is 0.68 to 3.6 min in data set [4] and 8.7 min in data set [5].
In the case of `CCC(=O)CCCCC[C@@H]1NC(=O)[C@H]2CCCCN2C(=O)[C@H]([C@@H](C)CC)NC(=O)[C@H](Cc2cn(OC)c3ccccc23)NC1=O`, the “growth inhibition (GI)” value in data set [6] is “Active”.
`O=C(CCCCC[C@@H]1NC(=O)[C@H]2CCCCN2C(=O)[C@H](Cc2ccccc2)NC(=O)[C@H](Cc2ccccc2)NC1=O)C1CO1` (some centres undefined) (cyclo(FF[dPip][Aoe(9ξ)])): in [6], the “growth inhibition (GI)” value is “Active”.
For `C[C@@H]1NC(=O)[C@H](CCCCCC(=O)[C@@H]2CO2)NC(=O)[C@H]2CCCN2C(=O)[C@H](Cc2ccccc2)NC1=O`, the figures for the TGI in [1], in data set [2] and in [3] were 0.0088 µM, 0.05 µM and 0.66 µM, respectively. Besides, the result in [7] and in [11] was Active. Moreover, in data set [8], the inhibition result was “Dose-dependent effect”. Moreover, the Activity in data set [9] worked out at 19.6%; in data set [10] it was 34.6%. Further, the CC50 in [2] and in data set [3] was more than 10 µM each time. Moreover, the inhibition result in data set [12] was “Active”.
